How the values were obtained:
NCI-H1048 = assay: Antiproliferative activity against human NCI-H1048 assessed as reduction in cell viability incubated for 48 hrs by CellTiter-Glo cell vaibility assay; type: functional, cell-based; details: NCI-H1048, 48 h
How it was run: (§1)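 Tumour cell lines (SCLC panel and AML panel) exposed to increasing concentrations for 48 hours, then cell viability measured. Cell-killing EC50 taken from the concentration-response.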

[1] = Antiproliferative activity against human MOLM16 assessed as reduction in cell viability incubated for 48 hrs by CellTiter-Glo cell vaibility assay; type: functional, cell-based, MOLM-16; details: MOLM16, 48 h; how it was run: as §1
NCI-H345 = assay: Antiproliferative activity against human NCI-H345 assessed as reduction in cell viability incubated for 48 hrs by CellTiter-Glo cell vaibility assay; type: functional, cell-based; details: NCI-H345, 48 h; how it was run: as §1
SKM-1 = assay: Antiproliferative activity against human SKM-1 assessed as reduction in cell viability incubated for 48 hrs by CellTiter-Glo cell vaibility assay; type: functional, cell-based; details: SKM-1, 48 h; how it was run: as §1
NCI-H889 = assay: Antiproliferative activity against human NCI-H889 assessed as reduction in cell viability incubated for 48 hrs by CellTiter-Glo cell vaibility assay; type: functional, cell-based; details: NCI-H889, 48 h; how it was run: as §1
MV4-11 = assay: Antiproliferative activity against human MV4-11 assessed as reduction in cell viability incubated for 48 hrs by CellTiter-Glo cell vaibility assay; type: functional, cell-based; details: MV4-11, 48 h; how it was run: as §1
EOL1 = assay: Antiproliferative activity against human EOL1 assessed as reduction in cell viability incubated for 48 hrs by CellTiter-Glo cell vaibility assay; type: functional, cell-based; details: EOL1, 48 h; how it was run: as §1
MOLM-13 = assay: Antiproliferative activity against human MOLM-13 assessed as reduction in cell viability incubated for 48 hrs by CellTiter-Glo cell vaibility assay; type: functional, cell-based; details: MOLM-13, 48 h; how it was run: as §1
NCI-H69 = assay: Antiproliferative activity against human NCI-H69 assessed as reduction in cell viability incubated for 48 hrs by CellTiter-Glo cell vaibility assay; type: functional, cell-based; details: NCI-H69, 48 h; how it was run: as §1
[2] = molecular target: Induced myeloid leukemia cell differentiation protein Mcl-1 (Homo sapiens, UniProt Q07820); assay: Binding affinity to MCL-1 (unknown origin) assessed as dissociation constant incubated for 1 hrs by TR-FRET assay
Chain of Induced myeloid leukemia cell differentiation protein Mcl-1 (Q07820 whole entry): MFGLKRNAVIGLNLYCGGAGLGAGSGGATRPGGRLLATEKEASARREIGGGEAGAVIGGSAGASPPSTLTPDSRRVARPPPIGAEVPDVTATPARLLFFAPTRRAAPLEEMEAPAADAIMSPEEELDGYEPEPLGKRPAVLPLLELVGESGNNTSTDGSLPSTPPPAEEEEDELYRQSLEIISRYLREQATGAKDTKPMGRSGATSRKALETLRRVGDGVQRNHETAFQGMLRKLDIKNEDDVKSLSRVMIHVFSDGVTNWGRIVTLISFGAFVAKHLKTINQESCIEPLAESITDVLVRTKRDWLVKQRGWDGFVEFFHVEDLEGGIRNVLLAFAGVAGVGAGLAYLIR

KG-1 = assay: Antiproliferative activity against human KG-1 assessed as reduction in cell viability incubated for 48 hrs by CellTiter-Glo cell vaibility assay; type: functional, cell-based; details: KG-1, 48 h; how it was run: as §1
[3] = Antiproliferative activity against human OCI-M1 assessed as reduction in cell viability incubated for 48 hrs by CellTiter-Glo cell vaibility assay; type: functional, cell-based; details: OCI-M1, 48 h; how it was run: as §1
NCI-H211 = assay: Antiproliferative activity against human NCI-H211 assessed as reduction in cell viability incubated for 48 hrs by CellTiter-Glo cell vaibility assay; type: functional, cell-based; details: NCI-H211, 48 h; how it was run: as §1
[4] = Antiproliferative activity against human ME-1 assessed as reduction in cell viability incubated for 48 hrs by CellTiter-Glo cell vaibility assay; type: functional, cell-based; details: ME-1, 48 h; how it was run: as §1
OCI-AML-5 = assay: Antiproliferative activity against human OCI-AML5 assessed as reduction in cell viability incubated for 48 hrs by CellTiter-Glo cell vaibility assay; type: functional, cell-based; details: OCI-AML-5, 48 h; how it was run: as §1
[5] = Inhibition of granulocyte colony formation in human bone marrow cells at 0.1 to 20 uM incubated for 14 to 16 days in presence of docetaxel by light microscopic analysis; type: toxicity, cell-based; details: bone marrow cell, dose lower 0.1 µM, time lower 14 day, dose upper 20 µM, time upper 16 day
How it was run: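 Human bone marrow granulocyte colony-forming assay in semisolid medium, increasing inhibitor concentrations ± 5 nM docetaxel; colonies counted by light microscopy after 14 days; triplicate means with SD; combinations compared with docetaxel alone by Student's t test.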

SET-2 = assay: Antiproliferative activity against human SET2 harboring JAK2 V617F mutant assessed as reduction in cell viability incubated for 48 hrs by CellTiter-Glo cell vaibility assay; type: functional, cell-based; details: SET-2, 48 h; how it was run: as §1
[6] = Antiproliferative activity against human PL-21 assessed as reduction in cell viability incubated for 48 hrs by CellTiter-Glo cell vaibility assay; type: functional, cell-based; details: PL-21, 48 h; how it was run: as §1
NCI-H1417 = assay: Antiproliferative activity against human NCI-H1417 assessed as reduction in cell viability incubated for 48 hrs by CellTiter-Glo cell vaibility assay; type: functional, cell-based; details: NCI-H1417, 48 h; how it was run: as §1
HEL = assay: Antiproliferative activity against human HEL harboring JAK2 V617F mutant assessed as reduction in cell viability incubated for 48 hrs by CellTiter-Glo cell vaibility assay; type: functional, cell-based; how it was run: as §1
DMS-79 = assay: Antiproliferative activity against human DMS 79 assessed as reduction in cell viability incubated for 48 hrs by CellTiter-Glo cell vaibility assay; type: functional, cell-based; details: DMS-79, 48 h; how it was run: as §1
Kasumi 1 = assay: Antiproliferative activity against human Kasumi 1 assessed as reduction in cell viability incubated for 48 hrs by CellTiter-Glo cell vaibility assay; type: functional, cell-based; details: Kasumi 1, 48 h; how it was run: as §1
NCI-H1836 = assay: Antiproliferative activity against human NCI-H1836 assessed as reduction in cell viability incubated for 48 hrs by CellTiter-Glo cell vaibility assay; type: functional, cell-based; details: NCI-H1836, 48 h; how it was run: as §1
[7] = Inhibition of granulocyte colony formation in human bone marrow cells at 0.1 to 20 uM incubated for 14 to 16 days by light microscopic analysis; type: toxicity, cell-based; details: bone marrow cell, dose lower 0.1 µM, time lower 14 day, dose upper 20 µM, time upper 16 day
How it was run: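 Isolated human bone marrow cells cultured in semisolid medium with increasing inhibitor concentrations; granulocyte (neutrophil) colonies counted by light microscopy after 15–16 days; triplicate means with SD; Student's t test versus solvent control.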

[8] = Antiproliferative activity against human OCI-M2 assessed as reduction in cell viability incubated for 48 hrs by CellTiter-Glo cell vaibility assay; type: functional, cell-based; details: OCI-M2, 48 h; how it was run: as §1
[9] = Antiproliferative activity against human HNT-34 assessed as reduction in cell viability incubated for 48 hrs by CellTiter-Glo cell vaibility assay; type: functional, cell-based; details: HNT-34, 48 h; how it was run: as §1
[10] = Antiproliferative activity against human NCI-H847 assessed as reduction in cell viability incubated for 48 hrs by CellTiter-Glo cell vaibility assay; type: functional, cell-based; details: NCI-H847, 48 h; how it was run: as §1
NOMO-1 = assay: Antiproliferative activity against human NOMO-1 assessed as reduction in cell viability incubated for 48 hrs by CellTiter-Glo cell vaibility assay; type: functional, cell-based; details: NOMO-1, 48 h; how it was run: as §1
OCI-AML-3 = assay: Antiproliferative activity against human OCI-AML-3 assessed as reduction in cell viability incubated for 48 hrs by CellTiter-Glo cell vaibility assay; type: functional, cell-based; details: OCI-AML-3, 48 h; how it was run: as §1
SIG-M5 = assay: Antiproliferative activity against human SIG-M5 assessed as reduction in cell viability incubated for 48 hrs by CellTiter-Glo cell vaibility assay; type: functional, cell-based; details: SIG-M5, 48 h; how it was run: as §1
NCI-H446 = assay: Antiproliferative activity against human NCI-H446 assessed as reduction in cell viability incubated for 48 hrs by CellTiter-Glo cell vaibility assay; type: functional, cell-based; details: NCI-H446, 48 h; how it was run: as §1
ML-2 = assay: Antiproliferative activity against human ML-2 assessed as reduction in cell viability incubated for 48 hrs by CellTiter-Glo cell vaibility assay; type: functional, cell-based; details: ML-2, 48 h; how it was run: as §1
OCI-AML2 = assay: Antiproliferative activity against human OCI-AML2 assessed as reduction in cell viability incubated for 48 hrs by CellTiter-Glo cell vaibility assay; type: functional, cell-based; details: OCI-AML2, 48 h; how it was run: as §1
THP-1 = assay: Antiproliferative activity against human THP-1 assessed as reduction in cell viability incubated for 48 hrs by CellTiter-Glo cell vaibility assay; type: functional, cell-based; details: THP-1, 48 h; how it was run: as §1
NCI-H187 = assay: Antiproliferative activity against human NCI-H187 assessed as reduction in cell viability incubated for 48 hrs by CellTiter-Glo cell vaibility assay; type: functional, cell-based; details: NCI-H187, 48 h; how it was run: as §1
MOLT-4 = assay: Antiproliferative activity against Bcl-xl dependent human MOLT-4 cells assessed as reduction in cell viability by measuring effect concentration by CellTiter-Glo reagent based assay; type: functional
[11] = Antiproliferative activity against human UKE-1 harboring JAK2 V617F mutant assessed as reduction in cell viability incubated for 48 hrs by CellTiter-Glo cell vaibility assay; type: functional, cell-based; details: UKE1, 48 h; how it was run: as §1
HL-60 = assay: Antiproliferative activity against human HL-60 assessed as reduction in cell viability incubated for 48 hrs by CellTiter-Glo cell vaibility assay; type: functional, cell-based; details: HL-60, 48 h; how it was run: as §1
GDM-1 = assay: Antiproliferative activity against human GDM-1 assessed as reduction in cell viability incubated for 48 hrs by CellTiter-Glo cell vaibility assay; type: functional, cell-based; details: GDM-1, 48 h; how it was run: as §1

Question: With CC1(C)CCC(CN2CCN(c3ccc(C(=O)NS(=O)(=O)c4ccc(NCC5CCOCC5)c([N+](=O)[O-])c4)c(Oc4cnc5[nH]ccc5c4)c3)CC2)=C(c2ccc(Cl)cc2)C1 [VENETOCLAX] as the compound, how does the EC50 (NCI-H1048) read?
Answer: 2700 nM

Question: And the EC50 [1]?
Answer: 40 nM

Question: What about the EC50 (NCI-H345) of the same compound?
Answer: 1200 nM

Question: And the EC50 (SKM-1)?
Answer: 2530 nM

Question: And the EC50 (NCI-H889)?
Answer: 15 nM

Question: What about the EC50 (MV4-11) of the same compound?
Answer: 100 nM

Question: What about the EC50 (EOL1) of the same compound?
Answer: 100 nM

Question: What about the EC50 (MOLM-13) of the same compound?
Answer: 100 nM

Question: What about the EC50 (NCI-H69) of the same compound?
Answer: 3860 nM

Question: What about the Ki [2] of the same compound?
Answer: > 444 nM

Question: And the EC50 (KG-1)?
Answer: 1200 nM

Question: What about the EC50 [3] of the same compound?
Answer: > 5000 nM

Question: And the EC50 (NCI-H211)?
Answer: 330 nM

Question: What about the EC50 [4] of the same compound?
Answer: > 5000 nM

Question: And the EC50 (OCI-AML-5)?
Answer: 110 nM

Question: What about the Activity [5] of the same compound?
Answer: Toxic

Question: What about the EC50 (SET-2) of the same compound?
Answer: 3330 nM

Question: And the EC50 [6]?
Answer: 1810 nM

Question: What about the EC50 (NCI-H1417) of the same compound?
Answer: 4100 nM

Question: What about the EC50 (HEL) of the same compound?
Answer: 3370 nM

Question: And the EC50 (DMS-79)?
Answer: 4620 nM

Question: And the EC50 (Kasumi 1)?
Answer: 1000 nM

Question: And the EC50 (NCI-H1836)?
Answer: 5000 nM

Question: And the Activity [7]?
Answer: Toxic

Question: And the EC50 [8]?
Answer: 4050 nM

Question: And the EC50 [9]?
Answer: 1700 nM

Question: And the EC50 [10]?
Answer: 3900 nM

Question: And the EC50 (NOMO-1)?
Answer: > 5000 nM

Question: And the EC50 (OCI-AML-3)?
Answer: > 5000 nM

Question: What about the EC50 (SIG-M5) of the same compound?
Answer: 100 nM

Question: And the EC50 (NCI-H446)?
Answer: 2400 nM

Question: And the EC50 (ML-2)?
Answer: 100 nM

Question: And the EC50 (OCI-AML2)?
Answer: 100 nM

Question: What about the EC50 (THP-1) of the same compound?
Answer: 820 nM

Question: What about the EC50 (NCI-H187) of the same compound?
Answer: 850 nM

Question: What about the EC50 (MOLT-4) of the same compound?
Answer: > 5000 nM

Question: And the EC50 [11]?
Answer: 3060 nM

Question: And the EC50 (HL-60)?
Answer: 100 nM

Question: What about the EC50 (GDM-1) of the same compound?
Answer: 100 nM
